What was measured:
[1] = biological target: T1, Estrogen receptor (Mus musculus) (UniProt O08537+P19785); assay: Percent inhibition of uterotrophic effect in mice at 125 ug dose; format: functional
Procedure, shortened: (§1)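 Mice were immature female NMRI (20 days old) given sc injections in olive oil on three consecutive days, each containing 0.4 μg estrone plus test compound. Uteri were weighed dry 24 h after the last injection. Antagonism (%) = 100 − [(W_S,T − W_V)/(W_S − W_V) × 100], with relative uterine weights from estrone+compound, estrone alone and vehicle controls. Significance was tested by Mann-Whitney U test.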

[2] = biological target: T1, Estrogen receptor (Mus musculus); assay: Anti-uterotrophic effect in mice at 25 ug; format: functional
Procedure, shortened: (§2)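 Immature female NMRI mice (20 days old), groups of 6-10, injected sc in olive oil (100 μL/animal) on three consecutive days with test compound plus 0.4 μg estrone per animal and day. Killed 24 h after last injection; uteri fixed in Bouin solution, dried at 100 °C for 24 h. Relative uterine weight = uterine dry weight (mg)/body weight (g) × 100; mean of six animals ± SD.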

[3] = biological target: T1, Estrogen receptor (Mus musculus); assay: Uterotrophic effect in mice at 25 ug; format: functional, tissue-based; conditions: Uterus
Procedure, shortened: (§3)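 Immature NMRI female mice, 20 days old, groups of 6-10, received test compound in olive oil (100 μL/animal) sc on three consecutive days; vehicle controls were included. At 24 h after the last dose, uteri were fixed in Bouin solution and dried at 100 °C for 24 h. Read-out was uterine dry weight (mg)/body weight (g) × 100, mean of six animals ± SD.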

[4] = biological target: Estrogen receptor (Bos taurus) (UniProt Q9XSB5+P49884); assay: Relative binding affinity to calf uterine estrogen receptor; format: protein assay
Procedure, shortened: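 Calf uterine cytosol (105000g supernatant, 3 mg/mL protein in the assay) in Tris/EDTA/NaN3 buffer pH 7.5, with 5 nM 17β-[3H]estradiol and competitor at 10^-9–10^-5 M. Incubated 18 h at 4 °C; bound and free ligand separated with dextran-coated charcoal. Nonspecific binding defined with 5 μM estradiol. RBA = ratio of molar concentrations of estradiol and compound giving 50% displacement × 100.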

[5] = biological target: T1, Estrogen receptor (Mus musculus); assay: Uterotrophic effect in mice at 5 ug; format: functional, tissue-based; conditions: Uterus; procedure, shortened: as §3
[6] = biological target: T1, Estrogen receptor (Mus musculus); assay: Uterotrophic effect in mice at 125 ug; format: functional, tissue-based; conditions: Uterus; procedure, shortened: as §3
[7] = biological target: T1, Estrogen receptor (Mus musculus); assay: Anti-uterotrophic effect in mice at 5 ug; format: functional; procedure, shortened: as §2
[8] = biological target: T1, Estrogen receptor (Mus musculus); assay: Anti-uterotrophic effect in mice at 125 ug; format: functional; procedure, shortened: as §2
[9] = biological target: T1, Estrogen receptor (Mus musculus); assay: Percent inhibition of uterotrophic effect in mice at 5 ug dose; format: functional; procedure, shortened: as §1
[10] = biological target: T1, Estrogen receptor (Mus musculus); assay: Percent inhibition of uterotrophic effect in mice at 25 ug dose; format: functional; procedure, shortened: as §1
[11] = biological target: T1, Estrogen receptor (Mus musculus); assay: Percent inhibition of uterotrophic effect in mice at 1 ug dose; format: functional; procedure, shortened: as §1
[12] = biological target: T1, Estrogen receptor (Mus musculus); assay: Anti-uterotrophic effect in mice at 1 ug; format: functional; procedure, shortened: as §2
[13] = biological target: T1, Estrogen receptor (Mus musculus); assay: Uterotrophic effect in mice at 1 ug; format: functional, tissue-based; conditions: Uterus; procedure, shortened: as §3

T1 sequence (O08537 whole entry, looked up): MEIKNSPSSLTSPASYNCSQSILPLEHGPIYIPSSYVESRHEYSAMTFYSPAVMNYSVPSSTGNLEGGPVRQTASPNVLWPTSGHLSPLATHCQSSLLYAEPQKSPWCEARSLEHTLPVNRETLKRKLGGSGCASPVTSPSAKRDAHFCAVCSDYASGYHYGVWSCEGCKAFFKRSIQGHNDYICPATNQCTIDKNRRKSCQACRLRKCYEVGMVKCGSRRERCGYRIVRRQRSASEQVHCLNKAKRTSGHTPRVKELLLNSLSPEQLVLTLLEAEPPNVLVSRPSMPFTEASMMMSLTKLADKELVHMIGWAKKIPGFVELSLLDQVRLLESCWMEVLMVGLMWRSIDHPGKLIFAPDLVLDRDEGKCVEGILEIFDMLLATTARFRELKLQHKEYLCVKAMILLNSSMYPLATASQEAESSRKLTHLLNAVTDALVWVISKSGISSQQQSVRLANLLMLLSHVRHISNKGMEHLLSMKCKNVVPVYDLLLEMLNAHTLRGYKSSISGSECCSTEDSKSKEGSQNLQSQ
T1 sequence (P19785 whole entry, looked up): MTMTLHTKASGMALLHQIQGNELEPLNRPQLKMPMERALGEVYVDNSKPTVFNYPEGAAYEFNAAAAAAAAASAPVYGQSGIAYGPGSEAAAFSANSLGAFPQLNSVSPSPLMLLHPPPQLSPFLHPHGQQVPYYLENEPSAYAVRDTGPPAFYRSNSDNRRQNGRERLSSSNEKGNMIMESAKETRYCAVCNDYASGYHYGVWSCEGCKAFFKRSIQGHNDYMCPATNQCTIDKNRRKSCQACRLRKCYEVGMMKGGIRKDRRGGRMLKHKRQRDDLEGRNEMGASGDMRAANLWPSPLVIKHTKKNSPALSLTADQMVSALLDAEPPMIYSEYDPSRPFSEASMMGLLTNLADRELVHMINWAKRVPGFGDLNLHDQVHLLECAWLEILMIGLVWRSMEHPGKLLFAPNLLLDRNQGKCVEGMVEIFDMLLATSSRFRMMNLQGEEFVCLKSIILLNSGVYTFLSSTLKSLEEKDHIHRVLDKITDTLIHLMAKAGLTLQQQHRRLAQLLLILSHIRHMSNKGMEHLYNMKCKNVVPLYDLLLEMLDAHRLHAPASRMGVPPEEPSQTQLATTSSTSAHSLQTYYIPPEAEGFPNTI

Structure (SMILES)	inhibition [1] [%]	Relative uterine weight [2]	Relative uterine weight [3]	relative binding affinity (RBA) [4]	Relative uterine weight [5]	Relative uterine weight [6]	Relative uterine weight [7]	Relative uterine weight [8]	inhibition [9] [%]	inhibition [10] [%]	inhibition [11] [%]	Relative uterine weight [12]	Relative uterine weight [13]
CCN(CC)CCCCCCC1C(c2ccc(O)cc2)=C(C)c2cc(O)ccc21 (stereo unspecified)	61	52.5	18.2	14	16.1	22.4	46	30.9	23	–	–	–	–
Oc1ccc(C2=Cc3cc(O)ccc3C2CCCCCCN2CCCCC2)cc1 (stereo unspecified)	–	–	–	1.3	–	–	–	–	–	–	–	–	–
CC1=C(c2ccc(O)cc2)C(CCCCCCN2CCCC2)c2ccc(O)cc21 (stereo unspecified)	117	14.4	13.9	–	9	14.1	15.4	8.9	100	103	20	45.8	12.5
CC1=C(c2ccc(O)cc2)C(CCCCCCN2CCCCC2)c2ccc(O)cc21 (stereo unspecified)	98	–	21.4	23	19.7	24.7	28.9	22.3	71	–	–	–	–
CC1=C(c2ccc(O)cc2)C(CCCCCCCN)c2ccc(O)cc21 (stereo unspecified)	–	–	–	11	–	–	–	–	–	–	–	–	–
CC1=C(c2ccc(O)cc2)C(CCCCCCN)c2ccc(O)cc21 (stereo unspecified)	99	15	12.4	25	11.9	16.9	30.1	16.2	68	102	–	65.9	10.9
CC1=C(c2ccc(O)cc2)C(CCCCCCN2CCOCC2)c2ccc(O)cc21 (stereo unspecified)	102	47.7	21.8	10	19.5	17.4	51.2	18	8	18	–	–	–
CC1=C(c2ccc(O)cc2)C(CCCCCCCCN2CCCC2)c2ccc(O)cc21 (stereo unspecified)	–	–	–	7.6	–	–	–	–	–	–	–	–	–
Oc1ccc(C2=Cc3cc(O)ccc3C2CCCCCCN2CCCC2)cc1 (stereo unspecified)	–	–	–	2.3	–	–	–	–	–	–	–	–	–
CC1=C(c2ccc(O)cc2)C(CCCCN2CCCC2)c2ccc(O)cc21 (stereo unspecified)	53	16.2	6.4	3.6	8	6.4	47.6	25.5	–	78	5	43.7	7.6
CC1=C(c2ccc(O)cc2)C(CCCCCCNCc2ccccc2)c2ccc(O)cc21 (stereo unspecified)	51	44.6	23.6	15	17.8	34	53.2	40.8	25	43	–	–	–
CC1=C(c2ccc(O)cc2)C(CCCCCCN(C)C)c2ccc(O)cc21 (stereo unspecified)	–	–	–	12	–	–	–	–	–	–	–	–	–
CNCCCCCCC1C(c2ccc(O)cc2)=C(C)c2cc(O)ccc21 (stereo unspecified)	59	–	–	27	22.8	34	38.1	33.7	49	–	–	–	14.4
